This passage reports inhibition results from PubChem BioAssay AID1258 (University of Pittsburgh Molecular Library Screening Center, 2008).

Molecules are shown by their SMILES. Out of some 1,100 compounds screened, about 150 (14%) were called active. Not shown: some 1% with an inconclusive outcome. Only a sample is shown. Values without a mark were called inactive.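 The calls were made as follows: active = inhibition above about 50% in both repeat tests (limit read from the data); inconclusive = one repeat under the set limit, the other over it; inactive = both repeats under the set limit.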

The nature of this test: antileishmanial activity against promastigotes – 1 µM repeat of primary hits, confirmation (AID 1258). As to conditions: L. major promastigote growth, resazurin fluorescence, 48 h; at 1 µM; stronger effect = higher value. An outline of the steps: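 Assay system: Leishmania major promastigote parasites. Amount: 5,000 promastigotes per well. Incubation: 44 h compound exposure plus 4 h dye step, both 28 °C. Evaluation: parasite viability inhibition versus plate controls. Benchmarks: DMSO high/low controls plus tamoxifen reference.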
Background: Alamar Blue is a resazurin reagent that responds to reducing activity.
As to `COc1ccc2c(c1)C=CC1(O2)N(CCO)c2ccccc2C1(C)C` (stereo unspecified), the inhibition (in general, the drop in the measured response relative to a control, in per cent) was -3.93%.

For the compound `CCOC(=O)c1c(C2CC2)csc1NC(=O)CSCc1c(C)noc1C`, the inhibition was -3.56%. As for `c1ccc(Cc2cc[n+](Cc3ccccc3)cc2)cc1`, the figure is -17.2%; as for `c1ccc(-c2cc(-c3nnc4sc(-c5ccccn5)nn34)[nH]n2)cc1`, 50.6% (active). Turning to `COc1ccc(COC(=O)c2n[nH]c3ccccc23)cc1F`, the inhibition was -13%. With `CC1(C)CC(=O)c2c(n(S(=O)(=O)c3ccccc3)c3ccc(NS(=O)(=O)c4ccccc4)cc23)C1`, the inhibition was -25.3%. For `O=C(c1ccc(-c2ccccc2)cc1)C1CCCN(C(=O)c2cncs2)C1` (stereo unspecified) the value was -12.9%; for `CNC(=S)N/N=C/c1cn(Cc2ccc(C)cc2)c2ccccc12`, -4.3%; for `CCCCn1c(=S)[nH]c2cc(S(=O)(=O)N3CCCCC3)ccc21`, 9.63%. Regarding `Cc1cccc(-n2c(C)cc(/C=N/NC(N)=S)c2C)c1`, the inhibition is 15.8%. For `Cc1nc(N2CCOCC2)c2c(C)c(C(=O)Nc3ccc(C(F)(F)F)cc3)sc2n1` the value was 15.1%; for `O=C(CCN1C(=O)c2ccccc2C1=O)Nc1cccc(F)c1`, -12.6%. As for `CC(C)Cc1nn2c(=O)cc(O)nc2s1`, the figure is -1.83%; as for `COCCN(CCOC)S(=O)(=O)c1ccc(C(=O)Nc2nc3c(s2)CCc2ccccc2-3)cc1`, -8.24%. For `Clc1ccc(C2=CSC3=Nc4cccc5cccc(c45)N23)cc1` the value was -13.5%; for `COc1ccc(-c2cc(C(F)(F)F)nc(S(C)(=O)=O)n2)cc1OC`, 36.4%.

Regarding `N#Cc1ccc(-c2nc3cc(C#N)c(C#N)cc3nc2-c2ccccc2)cc1C#N`, the inhibition was -5.54%. For `COc1ccc2[nH]c(C)c(CCN(Cc3cccs3)C(=S)Nc3ccccc3OC)c2c1` the value was 28.7%; for `Clc1ccc(-n2nnnc2-c2cnc(-c3ccccn3)nc2-c2cccs2)cc1`, -17.1%; for `c1ccc(C2CCC(N3CCC(N4CCCCC4)CC3)CC2)cc1` (stereo unspecified), 59.2% (active). Take `Fc1cc(F)c2nc(Nc3nc4c(F)cccc4s3)sc2c1`: the inhibition was -9.65%. As for `CC(=O)NC1C(OCc2ccccc2)OC(COC(C)=O)C(OC(C)=O)C1OC(C)=O` (stereo unspecified), the figure is -7.57%; as for `Cc1cc(/C=C(/C#N)C(=O)Nc2ccc(Cl)cc2)c(C)n1-c1cccnc1`, -3.48%; as for `Nc1cccc(-c2cc(-c3ccccc3)nc(-c3cccc(N)c3)n2)c1`, -6.75%.

For the compound `c1ccc(CC2CCN(c3nc4ccccc4n4cnnc34)CC2)cc1`, the inhibition is -11.4%. As for `Cc1c(Br)cc(C(=O)N2CCCCCC2)c(C)c1C`, the figure is -3.85%; as for `Cc1ccc(Nc2nc(CSc3nnnn3-c3ccccc3)cc(=O)[nH]2)cc1`, -2.73%; as for `O=C(c1cccnc1)N(c1cc2sc(=O)oc2c2ccccc12)S(=O)(=O)c1ccccc1`, 95.1% (active). For the compound `O=C1N(Cc2ccc3c(c2)OCO3)c2ccccc2C1(O)c1c[nH]c2ccccc12` (stereo unspecified), the inhibition is 0.0749%.

For `c1ccc2cc(OCCN3CCCC3)ccc2c1`, the inhibition is 12.5%. For `N#Cc1ccc(N2Cc3ccccc3/C2=N/C(=O)Nc2ccc(Cl)cc2)cc1` the value was 14%.
